Experimental data reported in ChEMBL document CHEMBL4330168, “Monomeric and Dimeric Cytotoxic Guaianolide-Type Sesquiterpenoids from the Aerial Parts of Chrysanthemum indicum” (J Nat Prod, 2019).

What was measured:
CNE = test: Cytotoxicity against human CNE1 cells after 48 hrs by MTT assay; type: functional, cell-based
Method in brief: (§1)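 Growth inhibition in nasopharyngeal carcinoma lines (CNE1, CNE2, HONE-1, SUNE-1) and HT-29 colon cells. IC50 values are the mean ± SD of three experiments, with cisplatin as positive control.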

HONE1 cell line [1] = test: Cytotoxicity against human HONE1 cells after 48 hrs by MTT assay; type: functional, cell-based; settings: HONE1, 48 h; method in brief: as §1
CNE-2 = test: Cytotoxicity against human CNE2 cells after 48 hrs by MTT assay; type: functional, cell-based; settings: CNE-2, 48 h; method in brief: as §1
HT-29 = test: Cytotoxicity against human HT-29 cells after 48 hrs by MTT assay; type: functional, cell-based; settings: HT-29, 48 h; method in brief: as §1
SUNE1 = test: Cytotoxicity against human SUNE1 cells after 48 hrs by MTT assay; type: functional, cell-based; settings: SUNE1, 48 h; method in brief: as §1
HONE1 cell line [2] = test: Induction of apoptosis in human HONE1 cells assessed as late apoptotic cells at 5 uM after 48 hrs by Annexin V-FITC/propidium iodide staining based flow cytometry (reference value: 0.37%); type: functional
HONE1 cell line [3] = test: Induction of apoptosis in human HONE1 cells assessed as early apoptotic cells at 5 uM after 48 hrs by Annexin V-FITC/propidium iodide staining based flow cytometry (reference value: 3.24%); type: functional
HONE1 cell line [4] = test: Induction of apoptosis in human HONE1 cells assessed as late apoptotic cells at 10 uM after 48 hrs by Annexin V-FITC/propidium iodide staining based flow cytometry (reference value: 0.37%); type: functional
HONE1 cell line [5] = test: Induction of apoptosis in human HONE1 cells assessed as necrotic cells at 5 uM after 48 hrs by Annexin V-FITC/propidium iodide staining based flow cytometry (reference value: 0.23%); type: functional
HONE1 cell line [6] = test: Induction of apoptosis in human HONE1 cells assessed as live cells at 1 uM after 48 hrs by Annexin V-FITC/propidium iodide staining based flow cytometry (reference value: 96.16%); type: functional
HONE1 cell line [7] = test: Cell cycle arrest in human HONE1 cells assessed as accumulation at G2/M phase at 3 uM after 48 hrs by propidium iodide staining based flow cytometry (reference value: 0.3%); type: functional
HONE1 cell line [8] = test: Induction of apoptosis in human HONE1 cells assessed as late apoptotic cells at 20 uM after 48 hrs by Annexin V-FITC/propidium iodide staining based flow cytometry (reference value: 0.37%); type: functional
HONE1 cell line [9] = test: Cell cycle arrest in human HONE1 cells assessed as accumulation at G0/G1 phase at 20 uM after 48 hrs by propidium iodide staining based flow cytometry (reference value: 55%); type: functional
HONE1 cell line [10] = test: Induction of apoptosis in human HONE1 cells assessed as live cells at 5 uM after 48 hrs by Annexin V-FITC/propidium iodide staining based flow cytometry (reference value: 96.16%); type: functional
HONE1 cell line [11] = test: Cell cycle arrest in human HONE1 cells assessed as accumulation at S phase at 5 uM after 48 hrs by propidium iodide staining based flow cytometry (reference value: 44.7%); type: functional
HONE1 cell line [12] = test: Induction of apoptosis in human HONE1 cells assessed as necrotic cells at 20 uM after 48 hrs by Annexin V-FITC/propidium iodide staining based flow cytometry (reference value: 0.23%); type: functional
HONE1 cell line [13] = test: Induction of apoptosis in human HONE1 cells assessed as early apoptotic cells at 1 uM after 48 hrs by Annexin V-FITC/propidium iodide staining based flow cytometry (reference value: 3.24%); type: functional
HONE1 cell line [14] = test: Induction of apoptosis in human HONE1 cells assessed as live cells at 3 uM after 48 hrs by Annexin V-FITC/propidium iodide staining based flow cytometry (reference value: 96.16%); type: functional
HONE1 cell line [15] = test: Induction of apoptosis in human HONE1 cells assessed as early apoptotic cells at 20 uM after 48 hrs by Annexin V-FITC/propidium iodide staining based flow cytometry (reference value: 3.24%); type: functional
HONE1 cell line [16] = test: Induction of apoptosis in human HONE1 cells assessed as necrotic cells at 3 uM after 48 hrs by Annexin V-FITC/propidium iodide staining based flow cytometry (reference value: 0.23%); type: functional
HONE1 cell line [17] = test: Induction of apoptosis in human HONE1 cells assessed as necrotic cells at 1 uM after 48 hrs by Annexin V-FITC/propidium iodide staining based flow cytometry (reference value: 0.23%); type: functional
HONE1 cell line [18] = test: Induction of apoptosis in human HONE1 cells assessed as early apoptotic cells at 3 uM after 48 hrs by Annexin V-FITC/propidium iodide staining based flow cytometry (reference value: 3.24%); type: functional
HONE1 cell line [19] = test: Cell cycle arrest in human HONE1 cells assessed as accumulation at G2/M phase at 5 uM after 48 hrs by propidium iodide staining based flow cytometry (reference value: 0.3%); type: functional
HONE1 cell line [20] = test: Induction of apoptosis in human HONE1 cells assessed as live cells at 20 uM after 48 hrs by Annexin V-FITC/propidium iodide staining based flow cytometry (reference value: 96.16%); type: functional
HONE1 cell line [21] = test: Cell cycle arrest in human HONE1 cells assessed as accumulation at S phase at 20 uM after 48 hrs by propidium iodide staining based flow cytometry (reference value: 44.7%); type: functional
HONE1 cell line [22] = test: Cell cycle arrest in human HONE1 cells assessed as accumulation at G2/M phase at 20 uM after 48 hrs by propidium iodide staining based flow cytometry (reference value: 0.3%); type: functional
HONE1 cell line [23] = test: Induction of apoptosis in human HONE1 cells assessed as early apoptotic cells at 10 uM after 48 hrs by Annexin V-FITC/propidium iodide staining based flow cytometry (reference value: 3.24%); type: functional
HONE1 cell line [24] = test: Cell cycle arrest in human HONE1 cells assessed as accumulation at G0/G1 phase at 3 uM after 48 hrs by propidium iodide staining based flow cytometry (reference value: 55%); type: functional
HONE1 cell line [25] = test: Cell cycle arrest in human HONE1 cells assessed as accumulation at S phase at 3 uM after 48 hrs by propidium iodide staining based flow cytometry (reference value: 44.7%); type: functional
HONE1 cell line [26] = test: Induction of apoptosis in human HONE1 cells assessed as necrotic cells at 10 uM after 48 hrs by Annexin V-FITC/propidium iodide staining based flow cytometry (reference value: 0.23%); type: functional
HONE1 cell line [27] = test: Induction of apoptosis in human HONE1 cells assessed as live cells at 10 uM after 48 hrs by Annexin V-FITC/propidium iodide staining based flow cytometry (reference value: 96.16%); type: functional
HONE1 cell line [28] = test: Cell cycle arrest in human HONE1 cells assessed as accumulation at G0/G1 phase at 5 uM after 48 hrs by propidium iodide staining based flow cytometry (reference value: 55%); type: functional
HONE1 cell line [29] = test: Cell cycle arrest in human HONE1 cells assessed as accumulation at S phase at 10 uM after 48 hrs by propidium iodide staining based flow cytometry (reference value: 44.7%); type: functional
HONE1 cell line [30] = test: Induction of apoptosis in human HONE1 cells assessed as late apoptotic cells at 1 uM after 48 hrs by Annexin V-FITC/propidium iodide staining based flow cytometry (reference value: 0.37%); type: functional
HONE1 cell line [31] = test: Cell cycle arrest in human HONE1 cells assessed as accumulation at G2/M phase at 10 uM after 48 hrs by propidium iodide staining based flow cytometry (reference value: 0.3%); type: functional
HONE1 cell line [32] = test: Cell cycle arrest in human HONE1 cells assessed as accumulation at G0/G1 phase at 10 uM after 48 hrs by propidium iodide staining based flow cytometry (reference value: 55%); type: functional
HONE1 cell line [33] = test: Induction of apoptosis in human HONE1 cells assessed as late apoptotic cells at 3 uM after 48 hrs by Annexin V-FITC/propidium iodide staining based flow cytometry (reference value: 0.37%); type: functional

Compound: C=C1C(=O)O[C@@H]2[C@@H]3[C@@]4(C=C[C@@]3(C)[C@]3(C4)C(=O)O[C@@H]4[C@H]5C(C)=CC[C@H]5[C@](C)(O)C[C@H](OC(C)=O)[C@H]43)[C@](C)(O)CC[C@@H]12
- IC50 (CNE): > 10 µM
- IC50 (HONE1 cell line [1]): > 10 µM
- IC50 (CNE-2): > 10 µM
- IC50 (HT-29): > 10 µM
- IC50 (SUNE1): > 10 µM

Compound: C/C=C(\C)C(=O)O[C@H]1C[C@@](C)(O)[C@]23C=C[C@](C)([C@@H]2[C@H]2OC(=O)[C@@H](C)[C@@H]21)[C@]1(C3)C(=O)O[C@@H]2[C@H]3C(C)=CC[C@H]3[C@](C)(O)C[C@H](O)[C@H]21
- IC50 (CNE): > 10 µM
- IC50 (HONE1 cell line [1]): 9.2 µM
- IC50 (CNE-2): 9.9 µM
- IC50 (HT-29): > 10 µM
- IC50 (SUNE1): > 10 µM

Compound: C/C=C(\C)C(=O)O[C@H]1CC(C)=C2C[C@H](O)[C@](C)(O)[C@@H]2[C@H]2OC(=O)[C@@H](C)[C@@H]21
- IC50 (CNE): > 10 µM
- IC50 (HONE1 cell line [1]): > 10 µM
- IC50 (CNE-2): > 10 µM
- IC50 (HT-29): > 10 µM
- IC50 (SUNE1): > 10 µM

Compound: CC1=CC[C@@H]2[C@H]1[C@H]1OC(=O)[C@H](C)[C@@H]1[C@@H](O)C[C@@]2(C)O
- IC50 (CNE): > 10 µM
- IC50 (HONE1 cell line [1]): > 10 µM
- IC50 (CNE-2): > 10 µM
- IC50 (HT-29): > 10 µM
- IC50 (SUNE1): > 10 µM

Compound: CC1=CC[C@@H]2[C@H]1[C@H]1OC(=O)[C@@H](C)[C@@H]1[C@H](O)C[C@@]2(C)O
- IC50 (CNE): > 10 µM
- IC50 (HONE1 cell line [1]): > 10 µM
- IC50 (CNE-2): > 10 µM
- IC50 (HT-29): > 10 µM
- IC50 (SUNE1): > 10 µM

Compound: C=C1C(=O)O[C@@H]2[C@@H]3[C@@]4(C=C[C@@]3(C)[C@]3(C4)C(=O)O[C@@H]4[C@H]5C(C)=CC(=O)C5=C(C)CC[C@H]43)[C@](C)(O)CC[C@@H]12
- IC50 (CNE): > 10 µM
- IC50 (HONE1 cell line [1]): > 10 µM
- IC50 (CNE-2): > 10 µM
- IC50 (HT-29): > 10 µM
- IC50 (SUNE1): > 10 µM

Compound: C=C1C(=O)O[C@H]2[C@H]1[C@@H](OC(=O)/C(C)=C/C)C[C@@](C)(O)[C@]13C=C[C@](C)([C@H]21)[C@]1(C3)C(=O)O[C@@H]2[C@H]3C(C)=CC[C@H]3[C@](C)(O)C[C@H](OC(=O)/C(C)=C/C)[C@H]21
- Activity (HONE1 cell line [2]): 2.61%
- Activity (HONE1 cell line [3]): 15%
- Activity (HONE1 cell line [4]): 23.45%
- Activity (HONE1 cell line [5]): 0.53%
- Activity (HONE1 cell line [6]): 96.45%
- Activity (HONE1 cell line [7]): 5.93%
- Activity (HONE1 cell line [8]): 27.85%
- Activity (HONE1 cell line [9]): 14.01%
- IC50 (CNE): 4.6 µM
- Activity (HONE1 cell line [10]): 81.86%
- Activity (HONE1 cell line [11]): 42.25%
- Activity (HONE1 cell line [12]): 6.08%
- Activity (HONE1 cell line [13]): 2.2%
- Activity (HONE1 cell line [14]): 96.38%
- Activity (HONE1 cell line [15]): 9.33%
- Activity (HONE1 cell line [16]): 0.16%
- Activity (HONE1 cell line [17]): 0.21%
- IC50 (HONE1 cell line [1]): 3.5 µM
- Activity (HONE1 cell line [18]): 3.01%
- Activity (HONE1 cell line [19]): 7.52%
- Activity (HONE1 cell line [20]): 56.74%
- Activity (HONE1 cell line [21]): 47.77%
- Activity (HONE1 cell line [22]): 38.22%
- Activity (HONE1 cell line [23]): 10.54%
- IC50 (CNE-2): 6 µM
- Activity (HONE1 cell line [24]): 44.75%
- Activity (HONE1 cell line [25]): 49.32%
- Activity (HONE1 cell line [26]): 0.79%
- Activity (HONE1 cell line [27]): 65.22%
- Activity (HONE1 cell line [28]): 50.22%
- Activity (HONE1 cell line [29]): 42.59%
- Activity (HONE1 cell line [30]): 1.14%
- IC50 (HT-29): 9.6 µM
- Activity (HONE1 cell line [31]): 16.52%
- IC50 (SUNE1): 4.3 µM
- Activity (HONE1 cell line [32]): 40.89%
- Activity (HONE1 cell line [33]): 0.45%

Compound: C/C=C(\C)C(=O)O[C@H]1C[C@@](C)(O)[C@@H]2CC(=O)C(C)=C2[C@H]2OC(=O)[C@@H](C)[C@H]12
- IC50 (CNE): > 10 µM
- IC50 (HONE1 cell line [1]): > 10 µM
- IC50 (CNE-2): > 10 µM
- IC50 (HT-29): > 10 µM
- IC50 (SUNE1): > 10 µM
